Compound activity as filed in PubChem.
Shown are actives, neighbours in structure and some others; about 2.5% of the full set was active somewhere.
mABHD4 FP – inhibitors of mouse ABHD4 | Q8VD66 | purified mABHD4, FP-Rh probe fluorescence polarization | inhibition, % at 8.92 µM | 370,000 compounds, 0.54% hits | AID 720543;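 active means inhibition exceeding the mean over every tested compound plus 3 SD, cut at about 30% in these data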;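 further: 0% = plate median of compound wells and 100% = S159A mutant with DMSO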
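Test system: mouse ABHD4 enzyme, wild type. Reagent: FP-Rh fluorescent activity-based probe, added after compound pre-incubation. Timing: pre-incubation 45 min, probe exposure 60 min, at 25 °C. Technique: FP readout, ex 525 nm / em 598 nm. Benchmarks: high control S159A mutant with DMSO, low control median of compound wells.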
SIAE inh – blocks human sialic acid acetylesterase | inhibition, % at 9.66 µM | 370,000 compounds, 0.69% hits | AID 1053197 | SIAE FP-Rh probe binding, fluorescence polarization | Q9HAT2;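 active means inhibition above a cutoff: mean of compounds within the control limits plus 3 SD of those, cut at about 17% in these data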;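 further: 0% = plate median of compound wells and 100% = probe without SIAE protein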
Target sequence (Q9HAT2 whole entry, looked up): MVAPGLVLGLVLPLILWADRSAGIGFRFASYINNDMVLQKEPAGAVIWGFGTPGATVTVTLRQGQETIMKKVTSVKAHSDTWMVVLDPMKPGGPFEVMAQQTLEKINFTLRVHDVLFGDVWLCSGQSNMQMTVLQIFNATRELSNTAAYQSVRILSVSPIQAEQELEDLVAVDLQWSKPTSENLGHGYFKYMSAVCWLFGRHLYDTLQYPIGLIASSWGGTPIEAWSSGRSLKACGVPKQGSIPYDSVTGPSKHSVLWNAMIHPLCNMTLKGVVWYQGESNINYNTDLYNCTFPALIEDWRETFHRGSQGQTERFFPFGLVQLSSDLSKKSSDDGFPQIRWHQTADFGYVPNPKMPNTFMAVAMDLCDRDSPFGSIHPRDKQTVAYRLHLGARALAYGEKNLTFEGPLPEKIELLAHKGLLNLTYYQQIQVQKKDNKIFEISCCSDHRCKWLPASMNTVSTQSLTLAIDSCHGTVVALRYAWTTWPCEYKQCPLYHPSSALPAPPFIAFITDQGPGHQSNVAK
PRMT1 inh – blocks human protein arginine methyltransferase 1; inhibition, % at 2.79 µM; 370,000 compounds, 1.3% hits; Q99873; recombinant PRMT1, activity-based probe fluorescence polarization;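 active means inhibition above about 21% made by adding two undisclosed values, limit read from the data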
TCR-CD3 inh – human TCR-CD3 binding inhibition | 360,000 compounds, 0.37% hits | inhibition, % at 9.4 µM | TAMRA-labeled TCR probe fluorescence, biochemical; in the data active means inhibition above about 19%;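 further: recombinant mutant TCR 2C K166C tagged with TAMRA read by polarization; 0% = receptor in buffer alone and 100% = receptor with positive control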
HTRA1 inhibitor – inhibitors of human serine peptidase HTRA1. Q92743. recombinant HTRA1, FP-rhodamine activity-based probe, fluorescence polarization. inhibition, % at 5.96 µM. 340,000 compounds, 0.5% hits; in the data active means inhibition above about 36%;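 further: 0% = enzyme with DMSO and 100% = wells lacking enzyme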
* = called active by the depositor.

What do the screens show for `COc1ccc(-n2c(SCC(=O)N/N=C(/C)c3cccc(O)c3)nc3ccccc3c2=O)cc1`?
mABHD4 FP: -4.7; SIAE inh: -1.6; PRMT1 inh: 4.5

How did CC1CCCC(C(=O)O)N1C(=O)CCS (stereo unspecified) do in these assays?
mABHD4 FP: -14.2; SIAE inh: -7.0; PRMT1 inh: 24.7*; TCR-CD3 inh: -6.8; HTRA1 inhibitor: 7.4

Results for O=C(CSc1nnc(CNC(=O)c2ccco2)o1)Nc1ccccc1 ?
mABHD4 FP: 1.7; SIAE inh: 3.5; PRMT1 inh: -2.1; TCR-CD3 inh: 6.3; HTRA1 inhibitor: 11.4

Results for CCN1CCCCC(NC(=O)Cc2ccccc2)C1=O (stereo unspecified) ?
mABHD4 FP: 2.1; SIAE inh: -2.0; PRMT1 inh: 1.1

How did CNC(=O)C[C@H]1CC[C@H]2[C@@H](COc3ccc(NC(=O)Nc4ccccc4)cc3C(=O)N2C)O1 do in these assays?
mABHD4 FP: 13.7; SIAE inh: -4.8; PRMT1 inh: -1.7

What do the screens show for `O=C(NCC(c1ccccc1)c1ccccc1)[C@H](Cc1ccccc1)NC1(C(=O)NC2CCCCC2)CCOCC1`?
mABHD4 FP: -1.7; SIAE inh: -4.0; PRMT1 inh: -0.6

Results for Cc1cc(C)nc(SC2CC(=O)N(c3ccc(Br)cc3)C2=O)n1 (stereo unspecified) ?
mABHD4 FP: -2.5; SIAE inh: 5.2; PRMT1 inh: 3.6; TCR-CD3 inh: -5.7; HTRA1 inhibitor: 0.3

Results for N#Cc1ccc(/C=C2\CC3(OC(=O)c4ccco4)CCCN2C3)cc1 (stereo unspecified) ?
mABHD4 FP: 1.7; SIAE inh: -1.4; PRMT1 inh: -0.5

How did O=C(CC1=NC2(CCCC2)Cc2ccccc21)N1CCOCC1 do in these assays?
mABHD4 FP: -5.2; SIAE inh: 10.9; PRMT1 inh: 17.8; TCR-CD3 inh: 1.2; HTRA1 inhibitor: -2.0

How did CC1(C)N([O-])c2cc([N+](=O)[O-])ccc2[N+]1=O do in these assays?
mABHD4 FP: 37.0*; SIAE inh: 5.6; PRMT1 inh: 12.4; TCR-CD3 inh: 15.9

What do the screens show for `Cc1ccc(NC(=O)c2ccc(=O)[nH]n2)cc1S(=O)(=O)Nc1ccc(SC(F)F)cc1`?
mABHD4 FP: -60.4; SIAE inh: -59.5; PRMT1 inh: 46.3*; TCR-CD3 inh: 10.6; HTRA1 inhibitor: -43.5

Results for O=C1CC(=O)N(Cc2ccco2)C(=O)N1 ?
mABHD4 FP: -4.7; SIAE inh: -9.4; PRMT1 inh: 21.9*; TCR-CD3 inh: 8.0; HTRA1 inhibitor: -6.8

How did Cc1cccc[n+]1CC(=O)/C=C1\N(C)c2ccccc2C1(C)C do in these assays?
mABHD4 FP: -66.6; SIAE inh: -35.5; PRMT1 inh: -3.6; TCR-CD3 inh: -1.6; HTRA1 inhibitor: -27.0

How did N#CC1=C(N)C2=CCCC[C@H]2[C@H](c2ccccc2)C1(C#N)C#N do in these assays?
mABHD4 FP: -3.5; SIAE inh: -3.8; PRMT1 inh: 23.5*; TCR-CD3 inh: -3.1; HTRA1 inhibitor: 0.2

Results for Cc1cccc(C(=O)N/C(=C\c2ccco2)C(=O)N2CCCC2)c1 ?
mABHD4 FP: 20.8; SIAE inh: 10.5; PRMT1 inh: 23.3*; TCR-CD3 inh: 11.2; HTRA1 inhibitor: 3.5

How did COC(=O)C1=CN(c2cccc(C)c2)C=C(C(=O)OC)C1c1cc(OC)c(O)c([N+](=O)[O-])c1 do in these assays?
mABHD4 FP: 8.2; SIAE inh: 4.7; PRMT1 inh: -1.7; TCR-CD3 inh: 9.2; HTRA1 inhibitor: 52.4*

What do the screens show for `COc1ccc(Cl)cc1NC(=O)CSc1nnc(Cc2ccc(C)cc2)c(=O)[nH]1`?
mABHD4 FP: -27.4; SIAE inh: -12.1; PRMT1 inh: 23.8*; TCR-CD3 inh: 0.7; HTRA1 inhibitor: -49.1

How did S=C(NCc1ccco1)Nc1ccc(Br)cn1 do in these assays?
mABHD4 FP: -2.9; SIAE inh: -1.4; PRMT1 inh: 6.1; TCR-CD3 inh: 1.0; HTRA1 inhibitor: -5.0

Results for COc1ccccc1CNc1ncc(-c2ccc(F)cc2)n1C ?
mABHD4 FP: 5.2; SIAE inh: 0.7; PRMT1 inh: 0.6; TCR-CD3 inh: 2.5; HTRA1 inhibitor: -4.6

How did COc1ccc(N2CSC3=C(C#N)C(c4ccc(OC)c(OC)c4)CC(=O)N3C2)c(OC)c1 (stereo unspecified) do in these assays?
mABHD4 FP: 17.2; SIAE inh: 4.9; PRMT1 inh: 46.7*; TCR-CD3 inh: -5.3; HTRA1 inhibitor: 5.7

How did O=[N+]([O-])c1ccc2nc(CNc3nc(N4CCOCC4)nc4c3ncn4-c3ccsc3)[nH]c2c1 do in these assays?
mABHD4 FP: -9.6; SIAE inh: 2.1; PRMT1 inh: 7.4

What do the screens show for `C=CCn1c(Cc2cccs2)nnc1SCC(=O)Nc1ccc(OCc2ccccc2)cc1`?
mABHD4 FP: -8.5; SIAE inh: -8.1; PRMT1 inh: 0.3

What do the screens show for `CC(=O)Nc1sc(N/N=C\c2ccc(O)cc2)nc1-c1cccs1`?
mABHD4 FP: 2.0; SIAE inh: 0.0; PRMT1 inh: 22.8*; TCR-CD3 inh: -7.2; HTRA1 inhibitor: 3.5

What do the screens show for `COc1ccc(C(=O)CSc2ccc(-c3ccco3)nn2)cc1`?
mABHD4 FP: 6.4; SIAE inh: 0.9; PRMT1 inh: 23.2*; TCR-CD3 inh: 8.7; HTRA1 inhibitor: 3.3

What do the screens show for `CCC1=C/C(=C/c2sc3ccccc3[n+]2CC)CC(C)(C)C1`?
mABHD4 FP: 11.2; SIAE inh: -0.1; PRMT1 inh: 36.8*; TCR-CD3 inh: -4.6

What do the screens show for `Cc1ccc(C(=S)N2CCN(Cc3ccccc3)CC2)cc1`?
mABHD4 FP: 0.5; SIAE inh: 3.0; PRMT1 inh: 22.0*; TCR-CD3 inh: 1.8; HTRA1 inhibitor: -1.7

How did CCOC(=O)C1=C(CSc2nc(CC)c(C)cc2C#N)OC(N)=C(C#N)C1c1ccc(OC)cc1 (stereo unspecified) do in these assays?
mABHD4 FP: -25.4; SIAE inh: -0.3; PRMT1 inh: 21.2*; TCR-CD3 inh: -10.7; HTRA1 inhibitor: -33.7

Results for CN1CCc2c(sc3c2C(=O)NC(c2ccccn2)N3)C1 (stereo unspecified) ?
mABHD4 FP: 19.3; SIAE inh: -8.3; PRMT1 inh: 26.6*; TCR-CD3 inh: 6.5; HTRA1 inhibitor: 2.0

Results for CCCn1nnnc1SCC(=O)N1CCCC1 ?
mABHD4 FP: -1.6; SIAE inh: 8.1; PRMT1 inh: 0.2; TCR-CD3 inh: 0.0; HTRA1 inhibitor: 6.2

What do the screens show for `COC(=O)C/C=C/[C@H](C)[C@@H](NC(=O)C(F)(F)F)c1ccccc1Br`?
mABHD4 FP: 4.7; SIAE inh: 1.8; PRMT1 inh: -2.5

What do the screens show for `COc1ccc(S(=O)(=O)Nc2cc(SCC(=O)O)c(O)c3ccccc23)cc1`?
mABHD4 FP: 49.1*; SIAE inh: 16.2; PRMT1 inh: 52.2*; TCR-CD3 inh: 5.0; HTRA1 inhibitor: 34.4

Results for Cn1cnc([N+](=O)[O-])c1Sc1nnc(-c2ccccc2)c(-c2ccccc2)n1 ?
mABHD4 FP: -2.7; SIAE inh: -7.3; PRMT1 inh: 24.0*; TCR-CD3 inh: -2.6
